A value given as a limit tells only on which side of the number the result lay.

The nature of the assay: Inhibition of Saccharomyces cerevisiae alpha-glucosidase using p-nitrophenyl-alpha-D-glucopyranoside as substrate preincubated for 15 mins. The method in brief: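 Yeast enzyme at 0.6 U/mL in 0.1 M potassium phosphate buffer, pH 6.8. It was preincubated at 37 °C with test compound in water containing 0.5% DMSO. The reaction was started with 5.0 mM PNPG solution in the same buffer and incubated at 37 °C. It was stopped with 0.2 M Na2CO3 in phosphate buffer. Released p-nitrophenol was read at 405 nm, with IC50 as the output.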
On to `COc1cc(O[C@@H]2O[C@H](CO[C@@H]3OC[C@@H](O)[C@H](O)[C@H]3O)[C@@H](O)[C@H](O)[C@H]2O)c2c(=O)c3c(OC)c(O)ccc3oc2c1OC`, for which the IC50 stood at 1500 µM.

The compound `COc1cc(O[C@@H]2O[C@H](CO[C@@H]3OC[C@@H](O)[C@H](O)[C@H]3O)[C@@H](O)[C@H](O)[C@H]2O)c2c(=O)c3c(OC)c(OC)ccc3oc2c1OC` registered an IC50 of 383 µM.

Consider `COc1cc(O[C@@H]2O[C@H](CO)[C@@H](O)[C@H](O)[C@H]2O)c2c(=O)c3c(OC)c(O)ccc3oc2c1O`, for which half-maximal inhibition (IC50) was put at 701 µM.

Consider `COc1cc(O[C@@H]2O[C@H](CO[C@@H]3OC[C@@H](O)[C@H](O)[C@H]3O)[C@@H](O)[C@H](O)[C@H]2O)c2c(=O)c3c(OC)ccc(OC)c3oc2c1`, for which half-maximal inhibition (IC50) was put at 360 µM.

Turning to `COc1cc(O[C@@H]2O[C@H](CO[C@@H]3OC[C@@H](O)[C@H](O)[C@H]3O)[C@@H](O)[C@H](O)[C@H]2O)c2c(=O)c3c(OC)c(OC)cc(OC)c3oc2c1`, the half-maximal inhibitory concentration (IC50) came out at 371 µM.

Take `COc1ccc(O)c2c(=O)c3c(O)cc(O[C@@H]4O[C@H](CO[C@@H]5OC[C@@H](O)[C@H](O)[C@H]5O)[C@@H](O)[C@H](O)[C@H]4O)c(OC)c3oc12`: inhibition was half-maximal at 184 µM (IC50).

`COc1cc(O[C@@H]2O[C@H](CO[C@@H]3O[C@H](CO)[C@@H](O)[C@H](O)[C@H]3O)[C@@H](O)[C@H](O)[C@H]2O)c2c(=O)c3cccc(OC)c3oc2c1`: the IC50 stood at 956 µM.

The compound `COc1cc(O[C@@H]2O[C@H](CO[C@@H]3O[C@H](CO)[C@@H](O)[C@H](O)[C@H]3O)[C@@H](O)[C@H](O)[C@H]2O)c2c(=O)c3c(O)ccc(OC)c3oc2c1` registered a concentration for half-maximal inhibition (IC50) of 693 µM.

Take `COc1cc(O)c2c(=O)c3c(O)c(O[C@@H]4O[C@H](CO)[C@@H](O)[C@H](O)[C@H]4O[C@@H]4O[C@@H](C)[C@H](O)[C@@H](O)[C@H]4O)ccc3oc2c1`: the IC50 is more than 1720 µM.

Regarding `COc1cc(O)c2c(=O)c3c(O[C@@H]4O[C@H](CO)[C@@H](O)[C@H](O)[C@H]4O)c(O[C@@H]4O[C@@H](C)[C@H](O)[C@@H](O)[C@H]4O)ccc3oc2c1`, the IC50 came out at 714 µM.

In the case of `COc1cc(O[C@@H]2O[C@H](CO[C@@H]3OC[C@@H](O)[C@H](O)[C@H]3O)[C@@H](O)[C@H](O)[C@H]2O)c2c(=O)c3c(O)c(OC)ccc3oc2c1`, the IC50 was determined as 451 µM.

In turn, `C[C@H]1O[C@H](O[C@H]2[C@H](O)[C@@H](O)[C@@H](O[C@H]3[C@H](O)[C@@H](O)C(O)O[C@@H]3CO)O[C@@H]2CO)[C@H](O)[C@@H](O)[C@@H]1N[C@H]1C=C(CO)[C@@H](O)[C@H](O)[C@H]1O` (some centres undefined) [ACARBOSE] gave an IC50 of 627 µM.

Take `O=c1c2cc(O)c(O)cc2oc2cc(O)c([C@@H]3O[C@H](CO)[C@@H](O)[C@H](O)[C@H]3O)c(O)c12` [MANGIFERIN]: the IC50 was found to be 296 µM.

Turning to `COc1cc(O)c2c(=O)c3c(O[C@@H]4O[C@H](CO)[C@@H](O)[C@H](O)[C@H]4O)ccc(O)c3oc2c1` [SWERTIANOLIN], 126 µM corresponded to half-maximal inhibition (IC50).

The IC50 is the concentration at which inhibition is half-maximal. The low end stands for inhibition by little substance, the high end for a need for much substance.

The values are drawn from ChEMBL document CHEMBL2406974, “Xanthone glycoside constituents of Swertia kouitchensis with α-glucosidase inhibitory activity” (J Nat Prod, 2013).
